The source of these data is ChEMBL document CHEMBL2062413, “Design of β-amyloid aggregation inhibitors from a predicted structural motif” (J Med Chem, 2012).

For series [1], the target named is T1, Amyloid-beta precursor protein (Homo sapiens, UniProt P05067). As to the kind of experiment: Inhibition of amyloid beta42 aggregation assessed as reduction in fluorescence after 4 days by thioflavin T-based fluorometry. The gist of the method: (§1)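 Aβ42 at 25 μM was incubated with a range of compound concentrations in triplicate at 37°C with shaking for four days, read at t=0 and t=4 d. Compound was taken from a 10 mM DMSO stock diluted in PBS. Aliquots were added to 25 μM ThT in 50 mM glycine, pH 8, for 5 min, then read at ex 446/em 490 nm. IC50 was taken from % fluorescence of untreated control.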
T1 sequence (P05067 whole entry): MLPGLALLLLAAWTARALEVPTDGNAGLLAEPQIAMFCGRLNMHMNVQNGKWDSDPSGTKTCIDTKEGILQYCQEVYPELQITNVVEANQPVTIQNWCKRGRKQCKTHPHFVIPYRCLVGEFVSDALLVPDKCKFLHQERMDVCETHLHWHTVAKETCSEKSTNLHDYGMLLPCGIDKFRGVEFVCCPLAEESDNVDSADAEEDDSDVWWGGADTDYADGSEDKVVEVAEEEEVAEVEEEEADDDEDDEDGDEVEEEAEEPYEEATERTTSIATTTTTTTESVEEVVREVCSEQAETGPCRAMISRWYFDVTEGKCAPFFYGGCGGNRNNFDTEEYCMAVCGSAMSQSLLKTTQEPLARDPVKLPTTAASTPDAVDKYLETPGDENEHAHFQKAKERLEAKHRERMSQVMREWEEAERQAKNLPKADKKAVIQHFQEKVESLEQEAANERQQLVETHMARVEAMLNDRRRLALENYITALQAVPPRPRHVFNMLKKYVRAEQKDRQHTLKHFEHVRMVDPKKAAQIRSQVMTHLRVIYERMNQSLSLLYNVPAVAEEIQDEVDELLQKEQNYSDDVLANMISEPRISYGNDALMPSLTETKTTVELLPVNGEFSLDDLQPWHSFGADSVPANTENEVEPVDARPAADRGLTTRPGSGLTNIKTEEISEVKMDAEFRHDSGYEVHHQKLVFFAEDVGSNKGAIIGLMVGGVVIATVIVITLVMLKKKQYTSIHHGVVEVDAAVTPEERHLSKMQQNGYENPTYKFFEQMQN

A short description of series [2]: Inhibition of amyloid beta42 assessed as decrease in mature fibril formation at 25 uM after 4 days by […] electron microscopy. In outline: (§2)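 Negative-stain TEM: 25 μM Aβ42 alone or with 25 μM compound (1:1), incubated four days at 37°C. Aliquots spotted 2 min on glow-discharged carbon-coated Formvar grids and stained with 1% uranyl acetate.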
The nature of series [3]: Inhibition of amyloid beta42 assessed as increase in amorphous aggregates at 25 uM after 4 days by […] electron microscopy. In outline: as §2
For series [4], the target named is T1, Amyloid-beta precursor protein. As to the kind of experiment: Inhibition of amyloid beta42 aggregation assessed as inhibition of fibril formation at 25 uM after 5 days by circular dichroism. The gist of the method: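 Circular dichroism: 25 μM Aβ42 alone or mixed 1:1 with 25 μM compound, incubated at 37°C with orbital shaking at 200 rpm. Spectra taken every 24 h for 5 days at 37°C in a 1-mm cell, 190–260 nm, 0.2-nm resolution, 1-nm bandwidth, background-subtracted and averaged. Compound dissolved to 10 mM in NaOH, then diluted in PBS.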
A general note: Circular dichroism is the unequal absorption of left and right circularly polarised light.

Series [5] concerns PC-12. As to the kind of experiment: Cytotoxicity against rat PC12 cells assessed as reduction in cell viability at 50 uM after 48 hrs by MTT assay. In kind it is cell-based. Conditions: pc-12, 48 h. A general note: Formazan colour is commonly taken as a measure of viable cells.
Series [6] deals with T1, Amyloid-beta precursor protein. The experiment in a line: Inhibition of amyloid beta42 aggregation assessed as reduction in fluorescence measured immediately post-compound addition by thioflavin T-based fluorometry. In outline:
as §1

A short description of series [7]: Drug degradation in aqueous buffer assessed as N-(2-amino-4-methylphenyl)-4-chlorobenzenesulfonamide formation up to 24 hrs by LC-MS analysis at pH 7.4. In kind it is physicochemical. Particulars: pH 7.4, 24 h.
A short description of series [8]: Drug degradation in aqueous buffer assessed as 3,5-dichloro-2-hydroxybenzaldehyde formation up to 24 hrs by LC-MS analysis at pH 7.4. It counts as physicochemical. Conditions: pH 7.4, 24 h.
Series [9] is described as follows: Drug degradation in aqueous buffer assessed as (E)-N-(2-(3,5-dichloro-2-hydroxybenzylideneamino)-4-methylphenyl)benzo[b]oxirene-3-sulfonamide formation up to 24 hrs by LC-MS analysis at pH 7.4. It counts as physicochemical. Conditions: pH 7.4, 24 h.
Series [10] can be described thus: Drug degradation in aqueous buffer assessed as N-(2-amino-4-methylphenyl)benzo[b]oxirene-3-sulfonamide formation up to 24 hrs by LC-MS analysis at pH 7.4. Conditions: pH 7.4, 24 h. In kind it is physicochemical.

Molecules are shown by their SMILES. pIC50: −log10 of the molar value. The source made the active and inactive calls. The rule behind the calls is not given here.

By pIC50 is commonly meant the IC50 on a negative log10 scale, so that one unit is a factor of ten. For the compound `Cc1ccc(NS(=O)(=O)c2ccc(Cl)cc2)c(/N=C/c2cc(Cl)cc(Cl)c2O)c1`, the negative logarithm of the IC50 (pIC50) was 4.89 in [1] and 4.21 in [6]. For the same compound, in series [1], the inhibition entry was “Dose-dependent effect”. Further, the inhibition entry in series [2], in series [3] and in series [4] was “Active” each time. Moreover, the Activity in series [5] is 40%.

On to `Cc1ccc(NS(=O)(=O)c2ccc(Cl)cc2)c(N)c1`, for which the pIC50 in [1] is 4.64; in series [6] it was 4.52. The inhibition result in series [1] is “Dose-dependent effect”. Moreover, the Drug degradation entry in series [7] was “Active”.

As to `O=Cc1cc(Cl)cc(Cl)c1O`, the inhibition entry in [1] was “inactive”. In addition, the Drug degradation result in [8] is listed as “Active”.

In the case of `Cc1ccc(NS(=O)(=O)c2ccc3c(c2)O3)c(/N=C/c2cc(Cl)cc(Cl)c2O)c1`, the Drug degradation result in [9] is reported as “Active”.

Regarding `Cc1ccc(NS(=O)(=O)c2ccc3c(c2)O3)c(N)c1`, the Drug degradation result in series [10] is “Active”.
